ADAM17 inh = inhibits human ADAM17 | AID 720648 | inhibition, % at 6.95 µM | P78536 | recombinant ADAM17, EDANS/DABCYL FRET peptide cleavage | 0.83% of 370,000 active;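 active means inhibition above the mean of compounds lying between control limits plus 3 SD, set per campaign, cut at about 8.5% in these data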
Target sequence (P78536 215-824 limits assumed): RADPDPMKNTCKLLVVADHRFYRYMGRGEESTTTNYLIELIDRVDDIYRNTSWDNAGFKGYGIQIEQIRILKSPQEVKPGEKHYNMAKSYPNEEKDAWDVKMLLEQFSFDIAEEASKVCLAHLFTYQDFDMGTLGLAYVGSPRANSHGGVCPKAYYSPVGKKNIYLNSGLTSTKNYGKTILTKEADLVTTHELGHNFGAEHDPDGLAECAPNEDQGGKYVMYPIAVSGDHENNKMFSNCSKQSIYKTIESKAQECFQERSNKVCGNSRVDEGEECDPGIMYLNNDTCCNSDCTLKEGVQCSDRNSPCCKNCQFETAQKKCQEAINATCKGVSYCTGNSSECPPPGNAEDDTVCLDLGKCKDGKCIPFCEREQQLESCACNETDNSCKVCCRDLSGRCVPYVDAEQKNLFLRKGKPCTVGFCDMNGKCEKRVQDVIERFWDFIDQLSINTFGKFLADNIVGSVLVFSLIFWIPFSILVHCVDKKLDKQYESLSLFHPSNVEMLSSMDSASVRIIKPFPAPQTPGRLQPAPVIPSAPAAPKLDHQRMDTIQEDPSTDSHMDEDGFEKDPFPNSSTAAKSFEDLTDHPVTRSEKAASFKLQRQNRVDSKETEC
KLK7 zymogen act = activates the human kallikrein-7 zymogen. AID 652039. activation, % at 7 µM. P49862. 0.9% of 370,000 active. purified proKLK7, EDANS-DABCYL substrate fluorescence; 100% is mature enzyme control, 0% vehicle;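 active means activation above the mean of all tested compounds plus 3 SD, computed per campaign excluding outliers beyond control limits, cut at about 13% in these data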
GASC-1 inh = human JMJD2C demethylase inhibition. Q9H3R0. GST-JMJD2C(1-420) H3K9me3 demethylation, DELFIA europium. inhibition, % at 2.35 µM. 0.069% of 330,000 active;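 active means more than half of a compound's replicate wells show inhibition beyond 50%, single wells judged on their own value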;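 further: signal counts dimethyl H3K9 product captured on neutravidin plate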
ADAM10 inh = inhibits human ADAM10. 0.62% of 370,000 active. AID 720582. recombinant ADAM10, EDANS/DABCYL FRET peptide cleavage, 3 h. inhibition, % at 7 µM;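 active means inhibition above a per-campaign cutoff equal to the mean of compounds falling between control-based bounds plus 3 SD, cut at about 20% in these data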
NR2E3 ag-1 = NR2E3 (human) agonism. GST-NR2E3/biotin-RetCOR TR-FRET, 1536-well. inhibition of corepressor binding, % at 4.78 µM. 0.12% of 320,000 active. AID 2300;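 active means percent inhibition above the cutoff of mean plus 3 SD of all tested compounds, set per screening campaign, cut at about 20% in these data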
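Material: NR2E3–RetCOR corepressor complex | Quantity: 1.35 nM GST-tagged NR2E3 final | Schedule: 5 h at 4 °C | Replication: Singlicate compound wells | Reagent: RetCOR corepressor, biotinylated, 7 nM | Controls: Biotin wells as high control, 0.6% DMSO wells as low control | Signal: TR-FRET, Eu(K)-anti-GST donor, streptavidin-D2 acceptor, ex 340, em 617/671 nm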
NR2E3 ag-2 = human photoreceptor-specific nuclear receptor agonism | Q9Y5X4 | CHO-S Gal4-NCOR/VP16-NR2E3 two-hybrid, luciferase | inhibition of corepressor binding, % at 3.98 µM | 0.35% of 360,000 active;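 active means inhibition above the mean of all tested compounds plus 3 SD, cut at about 70% in these data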;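 further: higher means lower luciferase signal from less NR2E3 corepressor binding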
ADAM10 confirm = human ADAM10 inhibition, confirmation; shares compounds with ADAM10 inh; ADAM10 QFRET peptide cleavage, EDANS fluorescence; inhibition, % at 6.95 µM; 1% of 2,100 active; AID 743208;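 active means inhibition above about 20% chosen separately for each screening run, limit read from the data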
ADAM17 counter = ADAM17 inhibition, counter-screen for ADAM10 exosite hits; 0.5% of 2,100 active; inhibition, % at 6.95 µM; shares compounds with ADAM10 inh; ADAM17 QFRET peptide cleavage, EDANS fluorescence;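 active means mean triplicate inhibition above the solvent-only control wells' mean plus 3 SD, cut at about 12% in these data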
Of the large screens only hits and unclear results are named; the others gave an inactive call (follow-up assays come after a bar, where shown). This is a sample that favours compounds with a hit; in the whole collection about 2.5% have one here.

Cc1ccc(S(=O)(=O)N2C(c3ccccc3)CC(=O)C3CN(S(=O)(=O)c4ccc(Cl)cc4)C(c4ccccc4)CC32)cc1 (stereo not drawn)	none (no result: GASC-1 inh, NR2E3 ag-1, NR2E3 ag-2)
O=C(Nc1ccn(Cc2ccccc2F)n1)c1ccc(COc2ccc(Br)cc2)cc1	ADAM10 inh 19.9 | ADAM10 confirm inactive | ADAM17 counter inactive
N#CNC(=Nc1cccc(F)c1)SCc1ccccc1F	ADAM10 inh 22.9 | ADAM10 confirm inactive | ADAM17 counter inactive
O=C(O)C(Nc1nc(C(F)(F)F)nc2ccccc12)c1ccccc1 (stereo not drawn)	ADAM10 inh 20 | ADAM10 confirm inactive | ADAM17 counter inactive
C=CCC[C@@H](Cc1ccc(F)cc1)C(=O)OC[C@@H]1CCCN1C(=O)[C@@H](CC=C)CC(=O)N(CCO)Cc1ccccc1	ADAM10 inh 21 (no result: NR2E3 ag-1) | ADAM10 confirm inactive | ADAM17 counter inactive
Cc1ccc(C(=O)O)cc1NC(=S)NC(=O)c1ccc([N+](=O)[O-])c(C)c1	none
COc1ccc(-c2csc(NC(=O)c3c(OC)cccc3OC)n2)cc1	ADAM10 inh 30 | ADAM10 confirm inactive | ADAM17 counter inactive
Cc1ccc(S(=O)(=O)Nc2ccc(NC(=O)Nc3ccc(F)cc3F)cc2)cc1	ADAM10 inh 20 | ADAM10 confirm inactive | ADAM17 counter inactive
CN(CC(=O)N(C)CC(=O)Nc1c(Cl)cccc1Cl)Cc1ccc(Br)s1	none
CCN(CC)C(=O)CSc1nc2cc(S(=O)(=O)N3CCOCC3)ccc2n1CC	none
CCCc1nc2c3ccccc3ccn2c1Cc1ccc(OC)cc1C	none (no result: GASC-1 inh, NR2E3 ag-1)
CN(C)c1ccc(/C=C2\SC(N3CCCCC3)=NC2=O)cc1	none
COc1ccccc1C1C(C(=O)c2cc3ccccc3o2)=C(O)C(=O)N1CCN(C)C (stereo not drawn)	none
COc1ccc(OC(F)(F)F)cc1CC1(C)C(=O)Nc2ccc(-c3ccsc3)cc21 (stereo not drawn)	ADAM10 inh 26 (no result: GASC-1 inh, NR2E3 ag-1) | ADAM10 confirm inactive | ADAM17 counter inactive
CCCNC(=O)C(Cc1cccc(OC)c1)NC(=O)c1ccc(C(C)(C)C)cc1 (stereo not drawn)	ADAM10 inh 83 | ADAM10 confirm inactive | ADAM17 counter inactive
CC(=O)Nc1ccc(S(=O)(=O)Oc2ccccc2N2CCCCC2)cc1	ADAM10 inh 22.6 | ADAM10 confirm inactive | ADAM17 counter inactive
Cc1onc(-c2ccccc2)c1C(=O)NC(=S)NNC(=O)c1cccnc1	ADAM10 inh 24 | ADAM10 confirm inactive | ADAM17 counter inactive
O=C(CC1SC(=Nc2ccccc2)N(Cc2ccccn2)C1=O)Nc1ccc(Br)cc1 (stereo not drawn)	ADAM10 inh 22 | ADAM10 confirm inactive | ADAM17 counter inactive
CSc1ccc(Cn2c(C)c(C(=O)NCc3ccc(Cl)c(Cl)c3)sc2=O)cc1	ADAM10 inh 21.4 (no result: GASC-1 inh, NR2E3 ag-1) | ADAM10 confirm inactive | ADAM17 counter inactive
Cc1ccc2nc(C3CCN(S(=O)(=O)c4ccc5ccccc5c4)CC3)[nH]c2c1	ADAM10 inh 26.0 | ADAM10 confirm inactive | ADAM17 counter inactive
CCOC(=O)[C@]12CCCC=C1N(Cc1ccc(Cl)cc1Cl)C(=O)[C@H](CC(=O)NCCc1ccccc1OC)C2	ADAM10 inh 22.7 (no result: GASC-1 inh, NR2E3 ag-1) | ADAM10 confirm inactive | ADAM17 counter inactive
C[C@@H](c1ccccc1)N1C[C@H](COCc2ccccc2)Oc2cc(N3CC[C@H](O)C3)ccc2S1(=O)=O	ADAM10 inh 21 (no result: GASC-1 inh, NR2E3 ag-1) | ADAM10 confirm inactive | ADAM17 counter inactive
CCOC(=O)c1ccc(NC(=O)C2CCN(S(=O)(=O)c3ccccc3)CC2)cc1	none
CC1(c2ccccc2)NC(=O)N(CC(=O)N(c2ccccc2)C2CCS(=O)(=O)C2)C1=O (stereo not drawn)	none (no result: GASC-1 inh, NR2E3 ag-1)
CCOc1cc(C)c(-c2onc(C(F)(F)F)c2-c2csc(C)n2)c(O)c1	ADAM10 inh 22 | ADAM10 confirm inactive | ADAM17 counter inactive
NC(=O)N/N=C/c1ccccc1OCC(=O)NCc1ccccc1	none
Nc1ccc(N2CCCCC2)c(S(=O)(=O)Nc2ccccc2Cl)c1	none
Cc1cc(C)cc(-c2nnc(SCC(=O)c3c(N)n(C4CC4)c(=O)[nH]c3=O)o2)c1	none (no result: GASC-1 inh, NR2E3 ag-1)
Cc1ccccc1S(=O)(=O)N1C(c2ccc(Cl)c(Cl)c2)CC=C(C(=O)O)C1c1cccc(Br)c1 (stereo not drawn)	ADAM10 inh 20.1 (no result: GASC-1 inh, NR2E3 ag-1, NR2E3 ag-2) | ADAM10 confirm inactive | ADAM17 counter inactive
OC(c1ccc(F)c(F)c1)c1ncc(-c2cccc(C(F)(F)F)c2)[nH]1 (stereo not drawn)	none (no result: GASC-1 inh, NR2E3 ag-1)
O=C(CCn1c(=O)oc2ccccc21)N1CCN(C(c2ccccc2)c2ccccc2)CC1	ADAM10 inh 27 | ADAM10 confirm inactive | ADAM17 counter inactive
CC1(C(=O)N2CCC(CC3CC(c4ccc(Cl)cc4)=NO3)(C(=O)NCC3CCCCC3)CC2)CC1 (stereo not drawn)	none
COc1cccc(COC(=O)C2CCN(S(=O)(=O)c3ccc(C)cc3C)CC2)c1OC	ADAM10 inh 24 | ADAM10 confirm inactive | ADAM17 counter inactive
COc1ccccc1NS(=O)(=O)c1cc(N/C(=N/S(=O)(=O)c2ccccc2)c2ccc(F)cc2)ccc1Cl	none (no result: GASC-1 inh, NR2E3 ag-1)
Cc1noc(C)c1NC(=O)Nc1ccc2c(c1)C(=O)N(C)[C@H]1CC[C@H](CC(=O)NCc3ccc(Cl)cc3)O[C@@H]1CO2	none (no result: GASC-1 inh, NR2E3 ag-1, NR2E3 ag-2)
COc1ccc(S(=O)(=O)N2CCC(C(=O)N(C)Cc3ccc(C)o3)CC2)cc1OC	none
COc1ccccc1NS(=O)(=O)c1cccc(NC(=O)Nc2ccc(Cl)cc2)c1	ADAM17 inh 26, ADAM10 inh 56 | ADAM10 confirm inactive | ADAM17 counter inactive
C/C=C(\C)C(=O)N1CC2(CC(c3cccc(NC(=O)COc4ccc(Cl)cc4)c3)=NO2)C[C@@H]1C(N)=O (stereo partly drawn)	ADAM10 inh 85.1 | ADAM10 confirm inactive | ADAM17 counter inactive
Cc1occc1-c1nnc(SCC(=O)N2CCN(c3ncccn3)CC2)n1-c1ccccc1	none (no result: GASC-1 inh, NR2E3 ag-1, NR2E3 ag-2)
O=[N+]([O-])c1cccc(C2NCC(c3ccccc3Cl)c3c2[nH]c2ccccc32)c1 (stereo not drawn)	ADAM10 inh 21 | ADAM10 confirm inactive | ADAM17 counter inactive
CCCN(CCC)S(=O)(=O)c1ccc(C(=O)NCc2n[nH]c(=S)n2-c2ccc(Cl)c(Cl)c2)cc1	ADAM10 inh 24.4 | ADAM10 confirm inactive | ADAM17 counter inactive
COc1cccc(COC(=O)C2CCN(S(=O)(=O)c3ccc(C)cc3)CC2)c1OC	none
Cc1ccc(NC(=O)CN(C)C(=O)Cc2ccc(Cl)cc2Cl)cc1	ADAM10 inh 30 | ADAM10 confirm inactive | ADAM17 counter inactive
CC(=O)c1ccc(OCC(=O)N2CCN(S(=O)(=O)c3ccc(C)cc3C)CC2)cc1	ADAM10 inh 83.8 | ADAM10 confirm inactive | ADAM17 counter inactive
